# Screening results: PubChem, several laboratories
# Rows were chosen to be rich in hits. Some 2.7% of all compounds tested hit in one or more screens of this group.
# SDO1 yeast rescue = restores growth of sdo1-depleted yeast; S. cerevisiae sdo1-depleted JHY4D growth rescue, OD600 30 h; hits give high values; pdr5 snq2 efflux-pump mutant strain; z-score at 10 µM; 140,000 compounds, 0.21% hits;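 active = z-score above 3 at both the 24 hr and the 30 hr optical density reads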;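 note: z-score against mean and SD of all compound wells on the same plate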
# RAM network inh = inhibitors of the yeast RAM network. S. cerevisiae dse1pr::URA3 reporter, 5-FOA growth OD615, 2 d; analog-sensitive cbk1-as2 kinase mutant strain. inhibition, % at 50 µM. 190,000 compounds, 1.8% hits;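 active = inhibition above a set limit, 3 SD over mean compound inhibition, cut at about 8.4% in these data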;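 note: 0% = DMSO-only wells with no growth and 100% = 10 µM 1-NA-PP1 full growth; inhibition rescues growth on 5-FOA so higher OD means more RAM inhibition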
# BB579 growth dn = yeast BB579 growth reduction in restrictive medium; 140,000 compounds, 0.51% hits; S. cerevisiae BB579 growth, OD615, 48 h; AID 804; inhibition, % at 10 µM;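 active = inhibition above a set limit, 3 SD over the mean compound inhibition, cut at about 44% in these data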
#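 controls = amphotericin B 10 µg/mL, positive | assay system = DeaD yeast strain BB579 | schedule = 48 h compound exposure at 30 °C after 4 h preincubation | detection = OD615 turbidity measurement | medium = restrictive CSMM-D medium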
# Yeast life ext = yeast lifespan extension | S. cerevisiae growth with nicotinamide, OD615; deaD strain in restrictive glucose medium | inhibition of the nicotinamide effect, % at 10 µM | 130,000 compounds, 0.68% hits | AID 775;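 active = inhibition above a set limit, placed 3 SD over the median of all compounds, cut at about 26% in these data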;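 note: 0% = nicotinamide-treated wells and 100% = cells grown without nicotinamide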
#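 Material: Modified budding yeast, DeaD strain | Medium: Restrictive glucose medium | Probe or stimulus: 1.5 mM nicotinamide | Dosing: Single dose 10 µM compound, 0.25% DMSO | Times: 48 h at 30 °C | Technique: OD615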
# Starred values were filed as active, the others as inactive; · = no result shown; [ ] = dose if it differs, or a comment.
SMILES,SDO1 yeast rescue,RAM network inh,BB579 growth dn,Yeast life ext
Cc1ccc(SCc2c(C#N)c3ccccc3n2C)cc1,-0.58,8.7*,-43,·
CSc1nc(-c2ccccc2F)c(C#N)c(=O)n1C,·,8.6*,·,·
CC1(C(=O)N(Cc2ccccc2)Cc2ccccc2)CC1(Br)Br (stereo not given),-0.83,8.8*,-24,5
C/C(=N\NC(=O)c1sccc1-n1cccc1)c1cccs1,·,2,·,·
NC(N)=N/N=C/c1ccc(OCc2ccc(Cl)cc2)cc1,-2.2,0,78*,-10
Cc1cc2c(N=NC(=O)CCc3ccccc3)c(O)[nH]c2cc1Br,1.2,2,-9,0
COc1ccc(-c2cc(C(F)(F)F)nc(SCCC(=O)N3CCN4CCCC4C3)n2)cc1 (stereo not given),-0.94,1,-26,-26
CCOC(=O)CC(=O)CSc1nc2c(sc(=S)n2-c2ccc(OCC)cc2)c(=O)[nH]1,-0.08,8.7*,-36,14
CCOC(=O)N1CCN(CC(=O)Nc2sccc2C#N)CC1,·,0,·,·
COC(=O)C1=C(N)OC2=C(C(=O)CC(C)(C)C2)C1c1cccs1 (stereo not given),-0.07,4,-49,35*
CCOC(=O)/C(=C/c1ccc(Cl)cc1)NC(=O)c1ccco1,-0.04,2,-46,12
CCCCCCN1N=C(C)C(C(=O)c2ccc(Cl)cc2)C1=O (stereo not given),0.86,-1,87*,-5
C=CCN1C(=O)C(Cc2ccc(F)cc2)S/C1=N/N=C/c1ccco1 (stereo not given),-0.14,4,-16,-1
CCOC(=O)CS(=O)(=O)c1nc(-c2ccc(F)cc2)cc(C(F)(F)F)n1,-1.5,-1,-44,67*
Cn1c(N)c(C(=O)c2ccc(F)cc2F)c(=O)n(C)c1=O,0.47,0,-20,40*
CC(C)(C)C1CCC(C(=O)OCC(=O)Nc2ccc3[nH]c(=O)[nH]c3c2)CC1 (stereo not given),·,2,·,·
COc1ccc(/C(C)=N/NC(=O)c2ccccc2N)cc1,·,0,·,·
O=C(c1cncc(Br)c1)N1CCc2ccccc2C1,0.08,0,-54,43*
Cc1ccc(C(=O)NC(=S)NCC2CCCO2)cc1 (stereo not given),-0.42,0,-33,32*
O=C(N/N=C/c1coc2ccccc2c1=O)c1cn(-c2ccccc2)nc1-c1ccccc1,-0.21,3,-45,28*
O=C1C(=O)c2c(C(=O)c3ccccc3)coc2-c2ccccc21,-2.9,-1,99*,-16
Cc1cccc(Cn2nc(-n3cccc3)c3c(C)cc(C)nc32)c1,·,1,·,·
O=C(CSc1ccc2ccccc2n1)NCCC1=CCCCC1,-1.8,8.6*,-17,5
Cc1cc(NC(=O)C2CC(=O)N(c3ccccc3)C2)no1 (stereo not given),0.97,0,8,-9
Clc1cccc(NCc2nnc(SCc3ccc(Cl)cc3Cl)o2)c1,-1.7,8.4*,-18,·
SMILES,SDO1 yeast rescue,RAM network inh,BB579 growth dn,Yeast life ext
Cc1cc(-c2ccccc2)nc(SCC(=O)c2cccc([N+](=O)[O-])c2)n1,-0.9,11*,-11,-25
CC1CCC/C(=N\NC(=O)c2ccncc2)C1 (stereo not given),0.13,0,-13,1
CCC(=NCCc1c(C)[nH]c2ccc(C)cc12)C1=C(O)CC(c2ccccc2)CC1=O (stereo not given),-0.19,4,-12,50*
CCOC(=O)c1sc(NC(C)=O)c(C(=O)OCC)c1C,-0.32,2,-28,-16
Cc1ccc(-n2cc(C(=O)c3ccc4ccccc4c3O)cn2)cc1,0.8,8.5*,-57,9
CCOc1ccc(C2C(C(=O)/C=C/c3ccco3)=C(O)C(=O)N2CCN2CCOCC2)cc1OC (stereo not given),·,0,·,·
S=C(NCCc1ccccc1)Nc1ccc(Br)cn1,·,3,·,·
CC1(C)CC(=O)C2=C(C1)OC(N)=C(C#N)C2c1cccs1 (stereo not given),·,2,·,·
CCCCNC(=O)C(C#N)c1nc2ccccc2nc1N1CCCC1 (stereo not given),0.16,1,-89,-2
CCOC(=O)C(C)(C)N(Cc1cccc(C)c1)S(=O)(=O)c1ccc(Cl)c([N+](=O)[O-])c1,-0.8,11*,-27,0
CCOC(=O)c1c(NC(=O)c2nn(C)cc2[N+](=O)[O-])sc(C)c1C,·,2,·,·
CC(=O)c1c(C(C)=O)c(C)n(NC(=O)c2cccnc2)c1C,0.5,0,-43,46*
CC(OC(=O)C1=COCCO1)C(=O)Nc1cc(S(=O)(=O)N2CCCCC2)ccc1Cl (stereo not given),·,0,·,·
CC(C)N(C(=O)CSc1nnnn1-c1ccc2c(c1)OCO2)C(C)C,·,0,·,·
O=c1c2ccccc2nc2sc3ccccc3n12,-2.7,5,85*,-3
Cc1cc(Oc2ccc3ccccc3c2)nc(SCC(=O)c2ccccc2)n1,-0.66,11*,-36,5
Cc1ccc(-n2nnnc2SCCNS(=O)(=O)c2ccccc2)cc1C,-0.62,9.9*,-26,-9
CC(=O)c1cccc(NC(=O)COC(=O)C2=COCCO2)c1,·,0,·,·
CN(CC(=O)NCc1ccncc1)S(=O)(=O)c1ccc2ccccc2c1,·,3,·,·
CCCS(=O)(=O)c1nnnn1-c1cccc(OC)c1,-1.7,-1,96*,-19
CC(=O)c1c(C(C)=O)c(C)n(NC(=O)c2ccccc2O)c1C,0.93,1,-10,-4
CC(C)c1nnc(SCC(=O)N2CCc3ccccc32)n1N,·,0,·,·
C=CCNC(=O)C(C#N)c1nc2ccccc2nc1N1CCCCCC1 (stereo not given),-0.95,9.0*,-18,-28
COc1ccc(CCn2c(-c3ccccc3)nc3c(c(=O)c4ccccc4n3C)c2=O)cc1,-1.2,3,-58,31*
Cc1cccc(N2CCN(C(=O)c3ccc(Cl)c(S(=O)(=O)N4CCc5ccccc5C4)c3)CC2)c1C,-0.21,3,-32,3
SMILES,SDO1 yeast rescue,RAM network inh,BB579 growth dn,Yeast life ext
CCCCCCCCCCC(=O)NNC(=O)c1c(O)c2ccccc2n(CC)c1=O,·,8.8*,·,·
Cc1ccc2cc(C#N)c(SCC(=O)N3CCCc4ccccc43)nc2c1C,0.14,9.2*,-48,-2
C=CCn1c(=O)c(C(=O)NCCc2ccccc2)c(O)c2ccccc21,-0.18,10*,-79,29*
COc1cc(/C=C/C(=O)CC(=O)/C=C/c2ccc(O)c(OC)c2)ccc1O,-0.29,8.7*,-6,-1
Cc1ccc(NC(=O)C(C)OC(=O)c2ccc(NS(=O)(=O)c3ccc(F)c(F)c3)cc2)cc1 (stereo not given),0.19,4,-14,2
Cc1cc(Br)ccc1OCCCCN1CCCCC1,·,1,·,·
COc1ccc(-c2cc(C(F)(F)F)nc(SCC(=O)Nc3cc(C)on3)n2)cc1OC,-0.16,8.7*,-52,-19
Cc1ccc(S(=O)(=O)CCC(=O)OCC(=O)c2ccc(C)c(C)c2)cc1,-0.91,11*,-33,6
Cc1ccc(OCc2nc3c4c(ncn3n2)-c2ccccc2CC42CCCC2)cc1,0.97,10*,-2,-4
CCOc1ccc(NC(=O)C(Cc2ccccc2)N2C(=O)c3cccc4cccc(c34)C2=O)cc1 (stereo not given),·,3,·,·
Cn1c(CCNC(=O)c2ccc(Cl)c(Cl)c2)nnc1SCc1ccc(Cl)c(Cl)c1,-1.5,8.8*,-73,4
